Test results taken from ChEMBL document CHEMBL2380302, “Synthesis of 3-O-propargylated betulinic acid and its 1,2,3-triazoles as potential apoptotic agents” (Eur J Med Chem, 2013).
The source made the active and inactive calls. The rule behind the calls is not given here.

Assays:
[1] = system: HL-60; assay: Induction of apoptosis in human HL60 cells assessed as DNA ladder formation at 20 to 30 uM after 24 hrs by DNA agarose gel electrophoresis; assay type: functional, cell-based
How it was run: (§1)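 DNA fragmentation assay in HL-60 cells (2 × 10⁶ cells/well) or CV-1 cells, treated for 24 h. Cells were lysed in Tris–HCl pH 8.0/NaCl/EDTA/Triton X-100 with proteinase K (200 µg/mL) at 50 °C for 1 h, then DNase-free RNase for 90 min. DNA was phenol:chloroform extracted and ethanol precipitated. Gels were 1% agarose in TAE at 80 V for 1.5 h. Camptothecin (5 µM, 6 h) served as positive control in HL-60.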

[2] = system: HL-60; assay: Cytotoxicity against human HL60 cells at 50 uM after 48 hrs by SRB assay; assay type: functional; settings: HL-60, 48 h, read-out: GI
[3] = system: HEp-2; assay: Cytotoxicity against human Hep2 cells after 48 hrs by SRB assay; assay type: functional, cell-based; settings: HEp-2, 48 h
[4] = system: A549; assay: Cytotoxicity against human A549 cells after 48 hrs by SRB assay; assay type: functional, cell-based; settings: A549, 48 h
[5] = system: THP-1; assay: Inhibition of cell migration in human THP1 cells at 1 to 30 uM after 24 hrs by wound-healing assay; assay type: functional, cell-based
How it was run: (§2)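 THP-1 monolayers (3×10⁵ cells/mL/well) were scratched with a pipette tip and washed three times with PBS. Test samples were added for 24 h, then fresh medium was added until the control wound healed. Wounds were imaged with a 10× objective at 0 h and 24 h. Migration was quantified as the distance between wound edges.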

[6] = system: HL-60; assay: Induction of apoptosis in human HL60 cells assessed as DNA ladder formation after 24 hrs by DNA agarose gel electrophoresis; assay type: functional; how it was run: as §1
[7] = system: CV-1; assay: Induction of apoptosis in african green monkey CV1 cells assessed as DNA ladder formation at 10 to 60 uM after 24 hrs by DNA agarose gel electrophoresis; assay type: cell-based; settings: chlorocebus aethiops, cv-1, 24 h; how it was run: as §1
[8] = system: THP-1; assay: Cytotoxicity against human THP1 cells after 48 hrs by SRB assay; assay type: functional, cell-based; settings: THP-1, 48 h
[9] = system: MCF7; assay: Cytotoxicity against human MCF7 cells after 48 hrs by SRB assay; assay type: functional, cell-based; settings: MCF7, 48 h
[10] = system: A549; assay: Cytotoxicity against human A549 cells at 50 uM after 48 hrs by SRB assay; assay type: functional; settings: A549, 48 h, read-out: GI
[11] = system: DU-145; assay: Cytotoxicity against human DU145 cells at 50 uM after 48 hrs by SRB assay; assay type: functional; settings: DU-145, 48 h, read-out: GI
[12] = system: HEp-2; assay: Cytotoxicity against human Hep2 cells at 30 uM after 48 hrs by SRB assay; assay type: functional; settings: HEp-2, 48 h, read-out: GI
[13] = system: MCF7; assay: Cytotoxicity against human MCF7 cells at 10 uM after 48 hrs by SRB assay; assay type: functional; settings: MCF7, 48 h, read-out: GI
[14] = system: PC-3; assay: Cytotoxicity against human PC3 cells at 50 uM after 48 hrs by SRB assay; assay type: functional; settings: PC-3, 48 h, read-out: GI
[15] = system: DU-145; assay: Cytotoxicity against human DU145 cells after 48 hrs by SRB assay; assay type: functional, cell-based; settings: DU-145, 48 h
[16] = system: HEp-2; assay: Cytotoxicity against human Hep2 cells at 50 uM after 48 hrs by SRB assay; assay type: functional; settings: HEp-2, 48 h, read-out: GI
[17] = system: SF-295; assay: Cytotoxicity against human SF295 cells after 48 hrs by SRB assay; assay type: functional, cell-based; settings: SF-295, 48 h
[18] = system: THP-1; assay: Inhibition of colony formation in human THP1 cells using crystal violet staining after 24 hrs by clonogenic assay; assay type: functional, cell-based
How it was run: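 THP-1 cells from log-phase culture were plated at clonogenic dilution. After 24 h they were treated for 24 h, then incubated for at least six potential divisions (colonies >50 cells). Colonies were fixed and stained with 6% glutaraldehyde plus 0.5% crystal violet for 30 min, washed with water and air-dried.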

[19] = system: THP-1; assay: Cytotoxicity against human THP1 cells at 10 uM after 48 hrs by SRB assay; assay type: functional; settings: THP-1, 48 h, read-out: GI
[20] = system: HEp-2; assay: Cytotoxicity against human Hep2 cells at 10 uM after 48 hrs by SRB assay; assay type: functional; settings: HEp-2, 48 h, read-out: GI
[21] = system: THP-1; assay: Cytotoxicity against human THP1 cells at 30 uM after 48 hrs by SRB assay; assay type: functional; settings: THP-1, 48 h, read-out: GI
[22] = system: A549; assay: Cytotoxicity against human A549 cells at 30 uM after 48 hrs by SRB assay; assay type: functional; settings: A549, 48 h, read-out: GI
[23] = system: HL-60; assay: Cytotoxicity against human HL60 cells at 30 uM after 48 hrs by SRB assay; assay type: functional; settings: HL-60, 48 h, read-out: GI
[24] = system: DU-145; assay: Cytotoxicity against human DU145 cells at 30 uM after 48 hrs by SRB assay; assay type: functional; settings: DU-145, 48 h, read-out: GI
[25] = system: DU-145; assay: Cytotoxicity against human DU145 cells at 10 uM after 48 hrs by SRB assay; assay type: functional; settings: DU-145, 48 h, read-out: GI
[26] = system: SF-295; assay: Cytotoxicity against human SF295 cells at 50 uM after 48 hrs by SRB assay; assay type: functional; settings: SF-295, 48 h, read-out: GI
[27] = system: HCT-15; assay: Cytotoxicity against human HCT15 cells at 30 uM after 48 hrs by SRB assay; assay type: functional; settings: HCT-15, 48 h, read-out: GI
[28] = system: THP-1; assay: Inhibition of cell invasion in human THP1 cells at 1 to 30 uM after 24 hrs by wound-healing assay; assay type: functional, cell-based; how it was run: as §2
[29] = system: HCT-15; assay: Cytotoxicity against human HCT15 cells at 10 uM after 48 hrs by SRB assay; assay type: functional; settings: HCT-15, 48 h, read-out: GI
[30] = system: HL-60; assay: Ratio of betulinic acid IC50 to compound IC50 for human HL60 cells; assay type: functional
[31] = system: PC-3; assay: Cytotoxicity against human PC3 cells at 10 uM after 48 hrs by SRB assay; assay type: functional; settings: PC-3, 48 h, read-out: GI
[32] = system: HL-60; assay: Cytotoxicity against human HL60 cells after 48 hrs by SRB assay; assay type: functional, cell-based; settings: HL-60, 48 h
[33] = system: MCF7; assay: Cytotoxicity against human MCF7 cells at 30 uM after 48 hrs by SRB assay; assay type: functional; settings: MCF7, 48 h, read-out: GI
[34] = system: PC-3; assay: Cytotoxicity against human PC3 cells at 30 uM after 48 hrs by SRB assay; assay type: functional; settings: PC-3, 48 h, read-out: GI
[35] = system: A549; assay: Cytotoxicity against human A549 cells at 10 uM after 48 hrs by SRB assay; assay type: functional; settings: A549, 48 h, read-out: GI
[36] = system: HL-60; assay: Cytotoxicity against human HL60 cells at 10 uM after 48 hrs by SRB assay; assay type: functional; settings: HL-60, 48 h, read-out: GI
[37] = system: MCF7; assay: Cytotoxicity against human MCF7 cells at 50 uM after 48 hrs by SRB assay; assay type: functional; settings: MCF7, 48 h, read-out: GI
[38] = system: SF-295; assay: Cytotoxicity against human SF295 cells at 10 uM after 48 hrs by SRB assay; assay type: functional; settings: SF-295, 48 h, read-out: GI
[39] = system: HL-60; assay: Induction of apoptosis in human HL60 cells assessed as change in mitochondrial membrane potential after 24 hrs using rhodamine-123 staining by fluorescence based confocal microscopy analysis; assay type: functional, cell-based
How it was run: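 HL-60 cells (6 × 10⁴/mL/well) were treated for 24 h. Rhodamine-123 (1 µM) was added in serum-free medium 30 min before the end, in the dark. Cells were then washed and resuspended in PBS. Fluorescence loss was viewed by confocal microscopy with 488 nm laser excitation. Each experiment was done twice.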

[40] = system: HCT-15; assay: Cytotoxicity against human HCT15 cells after 48 hrs by SRB assay; assay type: functional, cell-based; settings: HCT-15, 48 h
[41] = system: THP-1; assay: Cytotoxicity against human THP1 cells at 50 uM after 48 hrs by SRB assay; assay type: functional; settings: THP-1, 48 h, read-out: GI
[42] = system: PC-3; assay: Cytotoxicity against human PC3 cells after 48 hrs by SRB assay; assay type: functional, cell-based; settings: PC-3, 48 h
[43] = system: HCT-15; assay: Cytotoxicity against human HCT15 cells at 50 uM after 48 hrs by SRB assay; assay type: functional; settings: HCT-15, 48 h, read-out: GI
[44] = system: SF-295; assay: Cytotoxicity against human SF295 cells at 30 uM after 48 hrs by SRB assay; assay type: functional; settings: SF-295, 48 h, read-out: GI

With `C=C(C)[C@@H]1CC[C@]2(C(=O)O)CC[C@]3(C)[C@H](CC[C@@H]4[C@@]5(C)CC[C@H](OCc6cn(-c7cccc8c(O)cccc78)nn6)C(C)(C)[C@@H]5CC[C@]43C)[C@@H]12` the Activity [1] was “Active”, the inhibition of growth at 50 µM [2] was 98% and the IC50 [3] was 13 µM. For the same molecule, the IC50 [4] was 16 µM, the inhibition [5] was “Active” and the Activity [6] was “Dose-dependent effect”. For the same molecule, the MED [6] was 20 µM, the Activity [7] was “Non-toxic” and the IC50 [8] was 8 µM. It also gave an IC50 [9] of 9 µM, an inhibition of growth at 50 µM [10] of 72% and an inhibition of growth at 50 µM [11] of 86%. The inhibition of growth at 30 µM [12] was 63%, the inhibition of growth at 10 µM [13] was 51% and the inhibition of growth at 50 µM [14] was 94%. It also gave an IC50 [15] of 14 µM, an inhibition of growth at 50 µM [16] of 74% and an IC50 [17] of 25 µM. For the same molecule, the inhibition [18] was “Dose-dependent effect”, the inhibition of growth at 10 µM [19] was 51% and the inhibition of growth at 10 µM [20] was 45%. It also gave an inhibition of growth at 30 µM [21] of 82%, an inhibition of growth at 30 µM [22] of 60% and an inhibition of growth at 30 µM [23] of 95%. It also gave an inhibition of growth at 30 µM [24] of 69%, an inhibition of growth at 10 µM [25] of 38% and an inhibition of growth at 50 µM [26] of 87%. For the same molecule, the inhibition of growth at 30 µM [27] was 64%, the inhibition [28] was “Active” and the inhibition of growth at 10 µM [29] was 40%. The “Ratio IC50” value [30] was 5, the inhibition of growth at 10 µM [31] was 35% and the IC50 [32] was 3.5 µM. The inhibition of growth at 30 µM [33] was 63%, the inhibition of growth at 30 µM [34] was 61% and the inhibition of growth at 10 µM [35] was 42%. It also gave an inhibition of growth at 10 µM [36] of 63%, an inhibition of growth at 50 µM [37] of 82% and an inhibition of growth at 10 µM [38] of 18%. The Activity [39] was “Dose-dependent effect”, the IC50 [40] was 15 µM and the inhibition of growth at 50 µM [41] was 92%. It also gave an IC50 [42] of 16 µM, an inhibition of growth at 50 µM [43] of 72% and an inhibition of growth at 30 µM [44] of 61%.
